Numbered stars: 1 amine (or outer) side, 2 acyl side, 3 side chain; on linkers, the order of the positions; unused ones are H or OH. Square brackets hold non-standard residues; d marks the D form. Peptide text beside a SMILES is read from it. * marks the point of attachment. DAMPA = CN(Cc1cnc2nc(N)nc(N)c2n1)c1ccc(C(=O)*)cc1; γGlu = O=C(O)[C@H](CCC(=O)[*:2])N[*:1]
How the values were obtained:
RA-FLS [1] = experiment: Transwell invasion assay; type: cell-based; conditions: transwell with Matrigel, 100 μM, 24 h, n = 6
How it was run: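 RA-FLS were serum-starved 12 h and mixed with hydrogels or MTX solution (100 μM). They were seeded in the upper transwell chamber in serum-free medium with 12.5% Matrigel, with 20% FBS medium below as chemoattractant. After 24 h, invaded cells were stained with 2% crystal violet and counted microscopically, n = 6.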

AIA mice [2] = experiment: Therapeutic effect in adjuvant-induced arthritis; type: in vivo, C57BL/6 mice; conditions: n = 5; for paw swelling after 4 weeks of treatment: 20 μL intra-articular, both knees, twice a week for 4 weeks; for skin temperature of hind paws: infrared camera, 28th day after administration; for clinical score: dynamic, up to 28 days
How it was run: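 Male C57BL/6 AIA mice (CFA s.c. in the fore underarm; IFA into both hind pads a week later; treatment after one further week) were randomised to groups of n = 5. Dosing was 20 μL intra-articular into both knees twice weekly for 4 weeks. Arthritis was scored clinically, joint diameter was measured weekly by vernier caliper, and hind-paw skin temperature was recorded by infrared camera on day 28.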

AIA mice [3] = experiment: Histology and immunohistochemistry of knee joints of AIA mice; type: in vivo, C57BL/6 mice; conditions: day 28
How it was run: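 Male 8-week C57BL/6 mice received CFA (1% w/v) s.c. in the fore underarm, then the same dose of IFA into both hind pads a week later. One week on, 20 μL test hydrogel or PBS was given intra-articularly into both knees twice weekly for 4 weeks (n = 5). On day 28 knees were fixed in 4% paraformaldehyde, EDTA-decalcified 30 days, stained H&E and safranin-O/fast green, and Mankin-scored.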

RA-FLS [4] = experiment: Wound-healing; type: cell-based; conditions: 100 μM, 48 h culture then scratch, n = 6
How it was run: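 RA-FLS were serum-starved 12 h, mixed with hydrogels (formed from 100 μM peptide) or MTX solution (100 μM), and cultured 48 h. Monolayers were then scratched. Migration rate was calculated from healed area after a further 12 and 24 h, n = 6.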

proteinase K = proteinase K (Parengyodontium album, UniProt P06873); experiment: Biostability of hydrogels exposed to proteinase K; type: in vitro ADME; conditions: for change of HPLC peak after addition of proteinase K: 37 °C, HPLC spectra (Fig. 1e)
How it was run: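 Peptide (1 mg in 5 mL PBS) incubated at 37 °C with proteinase K (3.2 units/mL). Aliquots were taken at each time point and analysed by reverse-phase HPLC on a C18 column, eluting with MeOH and water (each with 0.05% TFA).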

AIA mice [5] = experiment: Immunofluorescence staining of synovial tissues of AIA mice; type: in vivo, C57BL/6 mice; conditions: for fluorescence signal of iNOS (M1 macrophages) in synovial tissues: n = 3; for synovial pannus / neovascularization (CD31 expression): n = 3 (Fig. 6c, Figure S14)
How it was run: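 AIA was induced in male C57BL/6 mice with CFA s.c., followed a week later by IFA into the hind pads. Knees received 20 μL intra-articular treatment twice weekly for 4 weeks. Knee joint sections were stained overnight at 4 °C with antibodies to CD31, F4/80, CD206 or iNOS (1:300), then Alexa Fluor 488 or Cy3 secondaries (1:8000, 2 h, room temperature) and DAPI. Imaging was by fluorescence microscopy, n = 3.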

[6] = tested on: RA synovial fibroblast (RA-FLS); experiment: MTT cell viability, RA-FLS; type: cell-based; conditions: 48 h
How it was run: (§1)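 Cells were seeded at 10^4 per well and exposed for 48 h to test compound or hydrogel at 200, 100, 50, 10, 5 or 0 μM. Viability was read by MTT absorbance at 490 nm.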

[7] = tested on: human umbilical vein endothelial cell (HUVEC); experiment: MTT cell viability, HUVEC; type: cell-based; conditions: 5-200 μM, 48 h, n = 3
How it was run: as §1

AIA mice [8] = experiment: Serum inflammatory cytokines in AIA mice; type: in vivo, C57BL/6 mice; conditions: compared to PBS group, without statistical difference, n = 3 (Figure S13)
L929 = experiment: Live/dead staining, L929; type: cell-based, mouse; conditions: 100 μM, 48 h, Calcein AM/PI; MTX-loaded compared to MTX-GFFY and free MTX groups
How it was run: (§2)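 Cells were exposed to hydrogels or free MTX (100 μM) for 48 h, stained with Calcein AM (live) and propidium iodide (dead), and imaged by fluorescence microscopy.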

RAW264.7 cells = experiment: Immunofluorescence staining of iNOS and CD206 on RAW264.7; type: cell-based, Mice; conditions: 100 μM, 24 h
How it was run: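 RAW264.7 cells were polarised with 1% w/v LPS-containing medium for 24 h, then exposed to test compound or hydrogel (100 μM) for another 24 h. Cells were immunostained for iNOS (M1) and CD206 (M2) and imaged by fluorescence.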

HUVEC = experiment: Live/dead staining, HUVEC; type: cell-based, human; conditions: 100 μM, 48 h, Calcein AM/PI; MTX-loaded compared to MTX-GFFY and free MTX groups
How it was run: as §2

[9] = tested on: M1 macrophages (LPS-induced RAW264.7); experiment: Western blot of M1 markers in RAW264.7; type: cell-based, Mice; conditions: 100 μM, 24 h, compared to control group (LPS), n = 3
How it was run: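 RAW264.7 cells were polarised with […] LPS for 24 h, then treated with test compound or hydrogel (100 μM) for 24 h. Lysate protein was quantified by Bradford assay, run on 10% SDS-PAGE and transferred to PVDF. Membranes were probed overnight at 4 °C for iNOS, IL-6 and TNF-α, then secondary antibody for 120 min at room temperature. Detection was by chemiluminescence, with tubulin reference and densitometry, n = 3.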

RA-FLS [10] = experiment: Live/dead staining, RA-FLS; type: cell-based; conditions: 100 μM, 48 h, Calcein AM/PI
[11] = Gelation by heating-cooling and recovery after injection; type: physicochemical
How it was run: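 Gels were formed by dissolving peptide in PBS/Na2CO3 (pH 7.4), heating 30 s (flame or 100 °C water bath), then cooling at room temperature. Samples went onto the rheometer right after gelation: 40 mm parallel plates, 500 μm gap, frequency sweep 0.1–100 rad/s at 1% strain. Gel was measured before and after injection.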

mouse fibroblast (L929) = experiment: MTT cell viability, L929; type: cell-based; conditions: 5-200 μM, 48 h, n = 3
How it was run: as §1

[12] = tested on: M1 macrophages (LPS-induced RAW264.7); experiment: RT-qPCR of M1 markers in LPS-induced RAW264.7; type: cell-based, Mice; conditions: 100 μM, 24 h, compared to control group (LPS), n = 3
How it was run: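 RAW264.7 cells were polarised to M1 with 1% w/v LPS medium for 24 h, then treated with test compound or hydrogel (100 μM) for 24 h. Total RNA was extracted with TRIzol, and iNOS, IL-6 and TNF-α mRNA were quantified by RT-qPCR.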

[13] = hydrogel exposed to proteinase K at 37 °C, images (Figure S8)

proteinase K, sequence (P06873 106-384, species assumed): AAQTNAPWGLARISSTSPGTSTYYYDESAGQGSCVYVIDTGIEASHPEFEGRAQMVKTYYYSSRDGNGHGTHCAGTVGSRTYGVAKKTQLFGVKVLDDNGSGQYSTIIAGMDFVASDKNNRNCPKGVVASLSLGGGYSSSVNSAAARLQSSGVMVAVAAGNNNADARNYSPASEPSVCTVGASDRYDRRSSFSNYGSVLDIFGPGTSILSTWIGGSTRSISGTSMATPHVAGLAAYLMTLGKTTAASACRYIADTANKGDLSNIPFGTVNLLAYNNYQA

| Structure (SMILES) | RA-FLS invasion into the lower chamber (cell numbers) (RA-FLS [1]) | paw swelling after 4 weeks of treatment (AIA mice [2]) | skin temperature of hind paws (AIA mice [2]) | synovial hyperplasia and joint structure (H&E staining) (AIA mice [3]) | wound-healing rate at 24 h (RA-FLS [4]) | change of HPLC peak after addition of proteinase K (proteinase K) | fluorescence signal of iNOS (M1 macrophages) in synovial tissues (AIA mice [5]) | clinical score (AIA mice [2]) | expression of iNOS (M1 marker) in RAW264.7 cells (RAW264.7 cells) | synovial pannus / neovascularization (CD31 expression) (AIA mice [5]) | relative gene expression of M1 markers (IL-6, TNF-α, iNOS) [12] | further results |
| --- | --- | --- | --- | --- | --- | --- | --- | --- | --- | --- | --- | --- |
| CN(Cc1cnc2nc(N)nc(N)c2n1)c1ccc(C(=O)N[C@@H](CCC(=O)NCC(=O)N[C@@H](Cc2ccccc2)C(=O)N[C@@H](Cc2ccccc2)C(=O)N[C@@H](Cc2ccc(O)cc2)C(=O)O)C(=O)O)cc1 [MTX-GFFY] ({DAMPA-γGlu}-GFFY-OH) | obviously decreased | paw swelling was alleviated | below 33 °C | synovial evasion was inhibited | 50% | gradually decreased | significantly decreased |  |  |  |  | time after which hydrogel became flowable (proteinase K; [13]): 1 days; effect on RA-FLS at 100 μM ([6]; 100 μM): mild effects |
| CN(Cc1cnc2nc(N)nc(N)c2n1)c1ccc(C(=O)N[C@@H](CCC(=O)NCC(=O)N[C@H](Cc2ccccc2)C(=O)N[C@H](Cc2ccccc2)C(=O)N[C@H](Cc2ccc(O)cc2)C(=O)O)C(=O)O)cc1 [MTX-G^DF^DF^DY] ({DAMPA-γGlu}-G[dF][dF][dY]-OH) | obviously decreased | effectively relieved paw swelling |  | knee joint structure was well protected | 40% | had no obvious change | lowest | lowest among all groups | strongest inhibitory effect | lowest among all treatment groups | all marker genes of M1 macrophages were significantly down-regulated | effect on cell proliferation / cytotoxicity, HUVEC [7]: reduced the cytotoxicity; level of serum IL-6 (AIA mice [8]): slightly lower; level of serum TNF-α (AIA mice [8]): slightly lower; IL-6 expression level in synovial tissue (immunohistochemistry) (AIA mice [3]): decreased to a similar level to normal group; live/dead staining, L929 (L929): less L929 and HUVEC cells were dead; time hydrogel was stable in vitro (proteinase K; [13]): approximately 5 days; live/dead staining, HUVEC (HUVEC): less L929 and HUVEC cells were dead; expression of M1 macrophage related proteins (iNOS, IL-6, TNF-α) [9]: best inhibitory effect; live/dead staining, RA-FLS (RA-FLS [10]): significantly enhanced the ratio of dead cells/live cells; effect on RA-FLS proliferation at 50 μM ([6]; 50 μM): significantly inhibited RA-FLS proliferation; time until hydrogel became stable (dynamic gelation process) ([11]; 10.317 mM (1 wt%) peptide in PBS, heating-cooling process (Figure S3)): ≤ 2 min; time to return to gel after injection ([11]; rheology before and after injection (Fig. 1d)): 5 min; effect on cell proliferation / cytotoxicity, L929 (mouse fibroblast (L929)): reduced the cytotoxicity |
| CN(Cc1cnc2nc(N)nc(N)c2n1)c1ccc(C(=O)N[C@@H](CCC(=O)O)C(=O)O)cc1 [MTX, methotrexate, reference compound] | inhibited approximately half | paw swelling was alleviated | below 33 °C | synovial evasion was inhibited | 100% |  | significantly decreased | gradually decreased | significantly decreased | lowest among all treatment groups | not obvious | wound-healing rate at 12 h (RA-FLS [4]; 12 h): 50% |
